# Compound activity as filed in PubChem.
# M4 ag – agonists of human muscarinic M4 receptor (CHRM4) | P08173 | AID 624127 | 0.14% of 360,000 active | activation, % at 3 µM | CHO-K1 hM4/Gqi5, Fluo-8 calcium fluorescence; vehicle 0%, full acetylcholine response 100%;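 active = activation above the run mean over all test wells plus 3 SD, cut at about 32% in these data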;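 also: peak over basal fluorescence ratio per well then scaled between controls; 0% = DMSO wells and 100% = acetylcholine at EC100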
# Target sequence (P08173 whole entry, looked up): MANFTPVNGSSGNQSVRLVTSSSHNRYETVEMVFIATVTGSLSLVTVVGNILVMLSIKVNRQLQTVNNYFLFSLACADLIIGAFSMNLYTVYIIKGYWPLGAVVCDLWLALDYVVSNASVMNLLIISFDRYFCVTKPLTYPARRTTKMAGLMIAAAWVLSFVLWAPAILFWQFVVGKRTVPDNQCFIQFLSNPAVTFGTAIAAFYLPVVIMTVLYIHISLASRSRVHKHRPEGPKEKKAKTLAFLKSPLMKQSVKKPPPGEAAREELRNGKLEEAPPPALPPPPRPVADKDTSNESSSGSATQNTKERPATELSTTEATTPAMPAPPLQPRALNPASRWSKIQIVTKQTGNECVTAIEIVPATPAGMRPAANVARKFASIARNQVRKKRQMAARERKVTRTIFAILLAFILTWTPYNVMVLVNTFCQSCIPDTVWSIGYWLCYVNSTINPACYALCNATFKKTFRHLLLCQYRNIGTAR
# CHRM4 antagonist – antagonists of human muscarinic M4 receptor (CHRM4) | P08173 | CHO-hM4 cells, ACh EC80, Fluo-8 calcium fluorescence | inhibition, % at 3 µM | 0.73% of 360,000 active;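 active = inhibition above its plate's cutoff, the mean inhibition of sample wells plus 3 SD, cut at about 27% in these data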;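 also: 0% = acetylcholine EC80 with DMSO and 100% = DMSO without agonist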
# M5 ag – agonists of human muscarinic M5 receptor (CHRM5) | P08912 | CHO-K1 hM5 cells, Fluo-8 calcium fluorescence; 0% DMSO wells, 100% maximal acetylcholine response | activation, % at 3 µM | 0.19% of 360,000 active | AID 624037;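 active = activation above the run's mean over test compounds plus 3 SD, cut at about 23% in these data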;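 also: signal is peak over basal fluorescence ratio across the kinetic read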
# CHRM4 PAM – potentiates acetylcholine response at human M4 receptor; 0.4% of 360,000 active; CHO-K1 hM4/Gqi5, Fluo-8 calcium fluorescence, ACh EC20; 0% = ACh EC20, 100% = maximal ACh; activation, % at 3 µM; P08173;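 active = activation above its plate's cutoff, the mean activation of sample wells plus 3 SD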
# CHRM5 antagonist – antagonists of human muscarinic M5 receptor (CHRM5). P08912. inhibition, % at 3 µM. CHO-hM5 cells, Fluo-8 calcium fluorescence, ACh EC80. 0.59% of 360,000 active. AID 624040;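 active = inhibition above a per-plate cutoff, the mean of that plate's test compounds plus 3 SD, cut at about 27% in these data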;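 also: 0% = acetylcholine EC80 with DMSO and 100% = DMSO without agonist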
# M5 PAM – potentiates acetylcholine response at human M5 receptor | activation, % at 3 µM | CHO-K1 hM5, Fluo-8 calcium, ACh EC20 PAM; 0% = ACh EC20, 100% = ACh EC100 | AID 624038 | 0.3% of 360,000 active | P08912;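 active = activation above the run cutoff, the mean activation of all test compounds plus 3 SD, cut at about 18% in these data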
#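 Assay system: CHO-K1 hM5 cells / Incubation: Fluo-8 loading 80 min at 37 °C plus 30 min room temperature / Technique: Fluo-8 calcium dye fluorescence, kinetic read / Repeats: single replicate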
# * = called active by the depositor. Sampled rows, rich in hits. Any-hit rate of the full collection: about 1.9%.
SMILES,M4 ag,CHRM4 antagonist,M5 ag,CHRM4 PAM,CHRM5 antagonist,M5 PAM
CCOC(=O)CS(=O)(=O)c1nc(-c2ccccc2)cc(C(F)(F)F)n1,2,38*,-11,-8,15,9
COc1cccc(CNC(=O)c2cccc(NC(=O)C3=C(C)OCCS3)c2)c1,10,-17,2,-2,8,-14
CCN(C1CCCCC1)S(=O)(=O)c1ccc(S(=O)(=O)NCc2ccncc2)cc1,25,24,11,-13,29*,-26
C#CCNC(=O)C[C@@H]1C[C@@]2(C(=O)OCC)CCC=C2N(Cc2ccco2)C1=O,1,-10,1,28*,1,3
CCCCC(CC)C(=O)Nc1cc(=O)[nH]c2nc3ccccc3n12 (stereo not drawn),0,-7,-3,0,12,-5
Cn1cnc(S(=O)(=O)Nc2ccc(Cl)c(C(F)(F)F)c2)c1,1,6,-5,15*,-16,11
CC(C)c1cc(Cn2c3ccccc3c(=O)n2C(C)C)on1,1,-2,-5,0,10,-3
CCn1c(C)c(C(C)=O)c(N2CCN(c3ccccc3)CC2)nc1=S,0,2,-8,-8,-6,-5
Cc1ccc(NC(=O)c2cnc(N3CCN(c4ccccn4)CC3)c3ccccc23)c(Br)c1,12,30*,3,-21,14,-15
Cc1nc2ccc(NC(=O)c3ccc(Cl)c(S(=O)(=O)N(C)c4ccccc4)c3)cc2s1,3,-14,1,0,-2,2
O=C(CN1CCN(c2ccccc2F)CC1)c1c[nH]c2ccccc12,4,-10,-2,3,-5,20*
Cc1cccc(NC(=S)NN2CCN(C)CC2)c1C,0,1,-5,5,2,-3
Cc1cccc(-c2noc(-c3csc([C@@H]4C[C@H](O)[C@@H](CO)O4)n3)n2)c1,7,-15,1,8,29*,-10
O=C(c1cnc(Cl)c(Cl)c1)N1CCN(S(=O)(=O)c2cccs2)CC1,3,-4,2,0,0,-6
Cc1ccccc1CN1C(=O)Nc2ccccc2C(=O)N1C(C)(C)C,0,-3,-4,8,-4,50*
O=C(Nc1ccc(Cl)cc1)c1ccc(-n2cncn2)c([N+](=O)[O-])c1,24,29*,6,-14,15,-12
Cc1ccc(-n2c(Cl)c(Cl)nc(Cl)c2=O)cc1,-3,37*,-4,-6,2,2
Nc1ccc(S(=O)(=O)N2CCc3ccccc32)cc1,1,12,-2,-2,7,-1
COCC1CCCCN1C(=O)c1cc(COc2ccc3ncccc3c2)on1 (stereo not drawn),32*,34*,7,-12,39*,-14
CCc1cc2cc(C)ccc2nc1SCC(=O)NC1CCCC1,0,-18,-6,4,-1,1
Cc1cccc(C)c1NC(=O)COC(=O)c1c2c(nc3ccccc13)/C(=C\c1ccc3c(c1)OCO3)CCC2,88*,37*,49*,-22,23,-21
O=C(NCc1ccccc1)C(=O)Nc1nc(C23CC4CC(CC(C4)C2)C3)cs1,-1,26,0,-8,2,-4
COc1ccc(-c2csc(N(CCCN(C)C)C(=O)c3cccs3)n2)cc1,9,-2,-4,-14,38*,-16
CC(=O)Nc1ccc(NC(=O)C(C)OC(=O)/C(C#N)=C/c2ccc(N(C)C)cc2)cc1 (stereo not drawn),7,1,16,-4,61*,-17
CCOC(=O)c1ccc(NC(=O)C2CCCN(S(=O)(=O)c3ccc(F)cc3)C2)cc1 (stereo not drawn),22,37*,0,-31,32*,-22
SMILES,M4 ag,CHRM4 antagonist,M5 ag,CHRM4 PAM,CHRM5 antagonist,M5 PAM
C[C@@H]1CN([C@@H](C)CO)C(=O)CCCn2nncc2CO[C@@H]1CN(C)S(=O)(=O)c1cccs1,0,11,-3,-7,3,4
Cc1ccc(-c2c(C(=O)N/N=C/c3cccs3)nnn2-c2nonc2N)cc1,5,-3,17,4,-4,5
CC(=O)c1ccc(NC(=O)CN2CCN(CC(=O)Nc3ccc(C(C)=O)cc3)CC2)cc1,1,-10,1,-1,21,27*
Cc1nnc2c(NCCc3ccccc3)nc3ccccc3n12,8,6,-1,3,12,-3
COc1ccc(C(=O)OCC(=O)NCCCc2ccccc2)c(OC)c1,3,11,-2,-4,9,-5
Cc1cccc(C)c1NC(=O)C(C1CC1)n1c(-c2ccc(=O)[nH]c2)nc2ccccc21 (stereo not drawn),1,-7,1,6,-21,21*
CNS(=O)(=O)c1ccc(NC(=O)c2ccccn2)cc1,3,-2,1,28*,7,-1
O=C(N[C@@H]1CC[C@@H](CCn2cc(-c3ccccc3)nn2)O[C@@H]1CO)c1cnccn1,2,-22,3,8,3,3
O=C(O)c1cc2c(N3CCC(Cc4ccccc4)CC3)ncnc2s1,1,10,1,7,-4,0
COc1ccc(/C=C2\SC(=O)NC2=S)cc1OC,33*,20,11,-28,12,-18
CCN(CC)S(=O)(=O)c1cccc(NC(=O)/C=C/c2ccc([N+](=O)[O-])cc2)c1,10,2,3,-16,3,-10
O=C1c2ccccc2C(=O)N1Nc1ccccc1,0,4,-7,2,8,-1
COc1cc(NC(=O)CSc2nc(=O)n(CCN3CCOCC3)c3c2CCCC3)cc(OC)c1,5,-19,1,0,-1,2
O=[N+]([O-])c1ccc(-c2cccnc2)cc1,1,3,2,1,4,18*
Cc1ccc2c(c1)C(=O)N1[C@H]3c4cc(C)ccc4OC[C@@H]3[C@H](c3ccccc3)[C@]1(C)C(=O)N2,1,29*,-4,-15,10,-18
Cc1cc(C)n(S(=O)(=O)c2ccc3oc(=O)ccc3c2)n1,0,-1,-2,-7,-2,7
COc1cccc(N2CCN(CC(=O)Nc3ccccc3C(=O)NCCc3ccccc3)CC2)c1,18,18,-4,-4,28*,-22
Cc1sc[n+](CC(=O)c2ccc(Br)cc2)c1C,0,3,-6,-4,15,-6
C=CCNC(=O)c1cnn(-c2ccccc2)c1-c1ccccc1,3,-16,-3,-3,-1,1
